What was measured:
Format in all cases: functional
Conditions in all cases: read-out: Activity
HL-60(TB) = assay: Growth inhibition of human HL-60(TB) cells assessed as cell growth at 10 uM incubated for 48 hrs by sulforhodamine B assay relative to control
Method in brief: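 Screened by the NCI Developmental Therapeutics Program on its panel of 60 human tumour cell lines. Compounds were first tested at a single 10 µM dose, and compounds active there went to dose-response curves. Growth is expressed relative to untreated control (100%). GI50 (50% of maximal proliferation inhibition) and TGI (total growth inhibition) were derived from the dose-response data.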

U-251 = assay: Growth inhibition of human U-251 cells assessed as cell growth at 10 uM incubated for 48 hrs by sulforhodamine B assay relative to control
Method in brief: (§1)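 Run by the NCI Developmental Therapeutics Program as part of its 60-line human tumour panel. Each compound tested at a single 10 µM dose. Growth expressed as % relative to untreated control cells (100%).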

OVCAR-3 = assay: Growth inhibition of human OVCAR-3 cells assessed as cell growth at 10 uM incubated for 48 hrs by sulforhodamine B assay relative to control; method in brief: as §1
Malme-3M = assay: Growth inhibition of human Malme-3M cells assessed as cell growth at 10 uM incubated for 48 hrs by sulforhodamine B assay relative to control
Method in brief: (§2)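 Submitted to the NCI Developmental Therapeutics Program for the NCI60 human tumour cell line panel. First screen at a single 10 µM concentration. Read-out is growth relative to untreated control cells set at 100%.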

DU-145 = assay: Growth inhibition of human DU-145 cells assessed as cell growth at 10 uM incubated for 48 hrs by sulforhodamine B assay relative to control
Method in brief: (§3)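 NCI Developmental Therapeutics Program NCI60 panel. Compounds that were active in the 10 µM one-dose screen went on to dose–response testing. Growth at each concentration is expressed relative to untreated control (100%). GI50 (concentration giving 50% of maximal inhibition of proliferation) and TGI (concentration giving total growth inhibition) were derived from the curves.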

OVCAR-8 = assay: Growth inhibition of human OVCAR-8 cells assessed as cell growth at 10 uM incubated for 48 hrs by sulforhodamine B assay relative to control; method in brief: as §1
M14 = assay: Growth inhibition of human M14 cells assessed as cell growth at 10 uM incubated for 48 hrs by sulforhodamine B assay relative to control; method in brief: as §2
HOP-92 = assay: Growth inhibition of human HOP-92 cells assessed as cell growth at 10 uM incubated for 48 hrs by sulforhodamine B assay relative to control; method in brief: as §2
A549 = assay: Growth inhibition of human A549/ATCC cells assessed as cell growth at 10 uM incubated for 48 hrs by sulforhodamine B assay relative to control; method in brief: as §3
T47D = assay: Growth inhibition of human T47D cells assessed as cell growth at 10 uM incubated for 48 hrs by sulforhodamine B assay relative to control; method in brief: as §1
SF-295 = assay: Growth inhibition of human SF-295 cells assessed as cell growth at 10 uM incubated for 48 hrs by sulforhodamine B assay relative to control; method in brief: as §1
HCT-116 = assay: Growth inhibition of human HCT-116 cells assessed as cell growth at 10 uM incubated for 48 hrs by sulforhodamine B assay relative to control; method in brief: as §2
SNB-19 = assay: Growth inhibition of human SNB-19 cells assessed as cell growth at 10 uM incubated for 48 hrs by sulforhodamine B assay relative to control; method in brief: as §1
UO-31 = assay: Growth inhibition of human UO-31 cells assessed as cell growth at 10 uM incubated for 48 hrs by sulforhodamine B assay relative to control; method in brief: as §1
MDA-MB-435 = assay: Growth inhibition of human MDA-MB-435 cells assessed as cell growth at 10 uM incubated for 48 hrs by sulforhodamine B assay relative to control; method in brief: as §2
MCF7 = assay: Growth inhibition of human MCF7 cells assessed as cell growth at 10 uM incubated for 48 hrs by sulforhodamine B assay relative to control; method in brief: as §2
NCI/ADR-RES = assay: Growth inhibition of human NCI/ADR-RES cells assessed as cell growth at 10 uM incubated for 48 hrs by sulforhodamine B assay relative to control; method in brief: as §2
MOLT-4 = assay: Growth inhibition of human MOLT-4 cells assessed as cell growth at 10 uM incubated for 48 hrs by sulforhodamine B assay relative to control; method in brief: as §2
SN12C = assay: Growth inhibition of human SN12C cells assessed as cell growth at 10 uM incubated for 48 hrs by sulforhodamine B assay relative to control; method in brief: as §1
HCC 2998 = assay: Growth inhibition of human HCC 2998 cells assessed as cell growth at 10 uM incubated for 48 hrs by sulforhodamine B assay relative to control; method in brief: as §3
MDA-MB-468 = assay: Growth inhibition of human MDA-MB-468 cells assessed as cell growth at 10 uM incubated for 48 hrs by sulforhodamine B assay relative to control; method in brief: as §2
KM12 = assay: Growth inhibition of human KM12 cells assessed as cell growth at 10 uM incubated for 48 hrs by sulforhodamine B assay relative to control; method in brief: as §2
COLO 205 = assay: Growth inhibition of human COLO 205 cells assessed as cell growth at 10 uM incubated for 48 hrs by sulforhodamine B assay relative to control; method in brief: as §3
SF-539 = assay: Growth inhibition of human SF-539 cells assessed as cell growth at 10 uM incubated for 48 hrs by sulforhodamine B assay relative to control; method in brief: as §1
A498 = assay: Growth inhibition of human A498 cells assessed as cell growth at 10 uM incubated for 48 hrs by sulforhodamine B assay relative to control; method in brief: as §3
PC-3 = assay: Growth inhibition of human PC-3 cells assessed as cell growth at 10 uM incubated for 48 hrs by sulforhodamine B assay relative to control; method in brief: as §1
OVCAR-4 = assay: Growth inhibition of human OVCAR-4 cells assessed as cell growth at 10 uM incubated for 48 hrs by sulforhodamine B assay relative to control; method in brief: as §1
SK-MEL-5 = assay: Growth inhibition of human SK-MEL-5 cells assessed as cell growth at 10 uM incubated for 48 hrs by sulforhodamine B assay relative to control; method in brief: as §1
ACHN = assay: Growth inhibition of human ACHN cells assessed as cell growth at 10 uM incubated for 48 hrs by sulforhodamine B assay relative to control
Method in brief: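 NCI Developmental Therapeutics Program NCI60 human tumour cell line panel, one-dose primary screen with every compound at 10 µM. Growth is expressed as % of untreated control cells (100%).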

786-0 = assay: Growth inhibition of human 786-0 cells assessed as cell growth at 10 uM incubated for 48 hrs by sulforhodamine B assay relative to control; method in brief: as §3
NCI-H460 = assay: Growth inhibition of human NCI-H460 cells assessed as cell growth at 10 uM incubated for 48 hrs by sulforhodamine B assay relative to control; method in brief: as §2
HCT-15 = assay: Growth inhibition of human HCT-15 cells assessed as cell growth at 10 uM incubated for 48 hrs by sulforhodamine B assay relative to control; method in brief: as §2
RXF 393 = assay: Growth inhibition of human RXF 393 cells assessed as cell growth at 10 uM incubated for 48 hrs by sulforhodamine B assay relative to control; method in brief: as §1

SMILES	growth at 10 µM (U-251) [%]	growth at 10 µM (OVCAR-3) [%]	growth at 10 µM (Malme-3M) [%]	growth at 10 µM (DU-145) [%]	growth at 10 µM (OVCAR-8) [%]	growth at 10 µM (M14) [%]	growth at 10 µM (HOP-92) [%]	growth at 10 µM (A549) [%]	growth at 10 µM (T47D) [%]	growth at 10 µM (SF-295) [%]	growth at 10 µM (HCT-116) [%]	growth at 10 µM (SNB-19) [%]	growth at 10 µM (UO-31) [%]	growth at 10 µM (MDA-MB-435) [%]	growth at 10 µM (MCF7) [%]	growth at 10 µM (NCI/ADR-RES) [%]	growth at 10 µM (MOLT-4) [%]	growth at 10 µM (SN12C) [%]	growth at 10 µM (HCC 2998) [%]	growth at 10 µM (MDA-MB-468) [%]	also measured
CC1(C)CCc2cc(-c3ccn(S(=O)(=O)c4ccc(C(C)(C)C)cc4)n3)ccc2O1	80.8	91.8	105	70	84.5	91.3	73.2	74.6	84.9	82.6	73.1	88.2	84.8	93	95.7	82.5	98.5	87.7	98	52.5	growth at 10 µM (HL-60(TB)): 111%; growth at 10 µM (KM12): 90.5%; growth at 10 µM (COLO 205): 118%; growth at 10 µM (SF-539): 91.2%; growth at 10 µM (A498): 68.4%; growth at 10 µM (PC-3): 72.9%; growth at 10 µM (OVCAR-4): 63.2%; growth at 10 µM (SK-MEL-5): 78%; growth at 10 µM (ACHN): 87.8%; growth at 10 µM (786-0): 79.9%; growth at 10 µM (NCI-H460): 82.9%; growth at 10 µM (HCT-15): 87%
CC(=O)Nc1ccc(S(=O)(=O)n2ccc(-c3ccc4c(c3)CCC(C)(C)O4)n2)cc1	66	74.4	82.5	83.5	69.4	64.7	69.8	57.8	31.1	60.2	29.9	73.3	67.9	67.3	66.2	56.9	50.7	89	83.3	24.9	growth at 10 µM (HL-60(TB)): 91.9%; growth at 10 µM (KM12): 67.4%; growth at 10 µM (COLO 205): 88.8%; growth at 10 µM (SF-539): 73.8%; growth at 10 µM (A498): 21.9%; growth at 10 µM (PC-3): 44.4%; growth at 10 µM (OVCAR-4): 46.2%; growth at 10 µM (SK-MEL-5): 26.3%; growth at 10 µM (ACHN): 79.3%; growth at 10 µM (786-0): 79.8%; growth at 10 µM (NCI-H460): 41.4%; growth at 10 µM (HCT-15): 59.3%
COc1cccc(NC(=O)c2sc3nc4c(cc3c2N)CN(Cc2ccccc2)CC4)c1	21	46	12	32	28	56	23	22	39	21	23	35	24	3	21	28	69	52	49	30	growth at 10 µM (KM12): 57%; growth at 10 µM (COLO 205): 44%; growth at 10 µM (SF-539): -18%; growth at 10 µM (A498): 29%; growth at 10 µM (PC-3): 54%; growth at 10 µM (RXF 393): 6%; growth at 10 µM (OVCAR-4): 13%; growth at 10 µM (SK-MEL-5): 35%; growth at 10 µM (ACHN): 14%; growth at 10 µM (786-0): 22%; growth at 10 µM (NCI-H460): 24%; growth at 10 µM (HCT-15): 30%
CCc1ccccc1NC(=O)c1sc2nc3c(cc2c1N)C(=O)CCC3	13	-12.7	60.8	2.55	24.3	5	54	21.5	22	-3.21	24	35	44.5	-56.6	8.32	5	24.4	40	20	14	growth at 10 µM (HL-60(TB)): -10.3%; growth at 10 µM (KM12): 21%; growth at 10 µM (COLO 205): -68%; growth at 10 µM (SF-539): -17%; growth at 10 µM (A498): -9.7%; growth at 10 µM (RXF 393): -4%; growth at 10 µM (OVCAR-4): 41%; growth at 10 µM (SK-MEL-5): 17%; growth at 10 µM (ACHN): 38%; growth at 10 µM (786-0): 35.1%; growth at 10 µM (NCI-H460): 6.42%; growth at 10 µM (HCT-15): 29%
Cc1ccc(NC(=O)c2sc3nc4c(cc3c2N)C(=O)CCC4)cc1C	10	-17	47	8.18	31	-23	50	19.5	24.1	8.72	23	31	45	-67	10.7	9	27.6	35	10	4	growth at 10 µM (HL-60(TB)): -21%; growth at 10 µM (KM12): 19.5%; growth at 10 µM (COLO 205): -63%; growth at 10 µM (SF-539): -18%; growth at 10 µM (A498): -16%; growth at 10 µM (RXF 393): -18%; growth at 10 µM (OVCAR-4): 32%; growth at 10 µM (SK-MEL-5): 16%; growth at 10 µM (ACHN): 43%; growth at 10 µM (786-0): 29%; growth at 10 µM (NCI-H460): 4%; growth at 10 µM (HCT-15): 27%
CC1(C)CCc2cc(-c3ccn(S(=O)(=O)c4ccc(Cl)cc4Cl)n3)ccc2O1	87.9	101	85.1	96.9	97	85.9	57.1	83.7	76.6	94.4	73.6	87.2	73.3	95.7	86.6	96.1	84.8	89.6	99.1	81.5	growth at 10 µM (HL-60(TB)): 102%; growth at 10 µM (KM12): 92.9%; growth at 10 µM (COLO 205): 106%; growth at 10 µM (SF-539): 103%; growth at 10 µM (A498): 68.9%; growth at 10 µM (PC-3): 62.3%; growth at 10 µM (OVCAR-4): 69%; growth at 10 µM (SK-MEL-5): 97.3%; growth at 10 µM (ACHN): 103%; growth at 10 µM (786-0): 79%; growth at 10 µM (NCI-H460): 95.6%; growth at 10 µM (HCT-15): 91%
